Screening data as filed in PubChem.
Sampled rows, rich in hits. Any-hit rate of the full collection: about 1.2%.
IDE cell activ: boosts human insulin-degrading enzyme activity in HEK cells | FAbeta-B cleavage, fluorescence polarization; 0% vehicle, 100% cell-free pure enzyme wells | activation, % at 5.96 µM | 340,000 tested, 0.073% active | P14735;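 active = activation above the mean of all tested compounds plus 3 SD, set per screening campaign, cut at about 17% in these data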
procasp7 counter: counter-screen: procaspase-7 (human) activation. recombinant procaspase-7, Ac-DEVD-pNA absorbance 405 nm; D23A/D198A/D206A triple mutant, cannot self-cleave; scale: DMSO 0, 5 µM enzyme 100. activation, % at 8.5 µM. 330,000 tested, 0.093% active. P55210;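 active = percent activation above the screen-wide mean plus 3 SD, cut at about 25% in these data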
Target sequence (P55210 whole entry D23A/D198A/D206A): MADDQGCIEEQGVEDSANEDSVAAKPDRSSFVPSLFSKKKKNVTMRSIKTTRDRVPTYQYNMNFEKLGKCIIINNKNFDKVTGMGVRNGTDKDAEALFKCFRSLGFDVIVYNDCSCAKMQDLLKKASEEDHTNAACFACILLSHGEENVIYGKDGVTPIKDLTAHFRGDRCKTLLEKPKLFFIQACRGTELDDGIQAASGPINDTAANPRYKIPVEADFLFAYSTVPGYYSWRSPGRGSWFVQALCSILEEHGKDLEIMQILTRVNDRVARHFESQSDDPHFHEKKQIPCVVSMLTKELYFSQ
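Assay system: Uncleavable procaspase-7 mutant enzyme | Input: 2 µM procaspase-7 mutant as dispensed | Timing: 1 h compound preincubation, 2 h substrate cleavage, 25 °C | Repeats: One well per compound | Control set: DMSO wells as 0%, DMSO with 5 µM added PC-7 as 100% | Technique: Epi-absorbance of released pNA at 405 nm, two timepoints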
IDE cell inh: cellular human IDE inhibition; HEK cells, FAbetaB cleavage, fluorescence polarization; inhibition, % at 5.59 µM; 320,000 tested, 0.41% active; AID 434962;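 active = percent inhibition above the average of all tested compounds plus 3 SD, set per screening campaign, cut at about 16% in these data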;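 note: IDE supplied by intact live HEK cells; FP after avidin binding of uncleaved biotin substrate so inhibition keeps polarization high; 0% = DMSO wells and 100% = 60 µM reference IDE inhibitor Ii1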
procasp3 activ: activates human procaspase-3; recombinant procaspase-3 D3A, Ac-DEVD-pNA absorbance 405 nm; P42574; activation, % at 8.5 µM; 330,000 tested, 0.11% active; AID 463141;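 active = activation above the mean of all tested compounds plus 3 SD, cut at about 21% in these data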;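 note: 0% = DMSO alone and 100% = DMSO wells spiked with extra 5 µM PC-3 D3A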
Target sequence (P42574 whole entry D9A/D28A/D175A): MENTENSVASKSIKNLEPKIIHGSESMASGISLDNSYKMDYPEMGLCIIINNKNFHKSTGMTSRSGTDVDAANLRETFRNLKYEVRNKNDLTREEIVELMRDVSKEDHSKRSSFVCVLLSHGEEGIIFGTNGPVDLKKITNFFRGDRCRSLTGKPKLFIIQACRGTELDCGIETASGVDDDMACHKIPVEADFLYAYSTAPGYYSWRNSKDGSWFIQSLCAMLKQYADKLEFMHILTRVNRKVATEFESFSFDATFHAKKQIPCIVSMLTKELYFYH
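Assay system: Autoprocessing-dead procaspase-3 D3A mutant enzyme; also added: Ac-DEVD-pNA; doses: one concentration, 8.5 µM nominal, 0.8% DMSO; times: 1 h compound preincubation, 2 h substrate hydrolysis at 25 °C; technique: 405 nm absorbance of p-nitroaniline, reads at 0 and 120 min; measure: % activation between DMSO and enzyme-spiked controls; repeats: single replicate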
TPT1 inh: C. albicans TPT1 enzyme inhibition; inhibition, % at 5 µM; recombinant caTPT1, FP RNA substrate dephosphorylation; 300,000 tested, 0.81% active; AID 1962;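 active = inhibition above the mean of all tested compounds plus 3 SD, set per screening campaign, cut at about 24% in these data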;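 note: plate controls were DMSO alone for no effect and ferristatin control at 100 nM for full effect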
proCasp7 act trip: counter-screen for procaspase-3 activators: activators of human procaspase-7 | AID 488941 | shares compounds with procasp3 activ | activation, % at 8.5 µM | 210 tested, under 10 active | recombinant procaspase-7, Ac-DEVD-pNA absorbance; asp23/198/206-to-Ala mutant, cannot self-cleave;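 active = mean activation above a set limit taken from an earlier procaspase-7 screen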;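 note: 0% = DMSO wells and 100% = DMSO plus 5 µM procaspase-7 enzyme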
proCasp3 confirm: confirmation of human procaspase-3 activators; activation, % at 8.5 µM; shares compounds with procasp3 activ; recombinant PC-3 D3A, Ac-DEVD-pNA absorbance 405 nm; 100% is higher-enzyme control; 210 tested, 10% active;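 active = mean activation above a set limit carried over from the earlier primary screen, cut at about 22% in these data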
* = called active by the depositor; . = not tested or not shown.

SMILES	IDE cell activ	procasp7 counter	IDE cell inh	procasp3 activ	TPT1 inh	proCasp7 act trip	proCasp3 confirm
Cc1ccc2cc(C#N)c(NCCNC(=O)C3CC3)nc2c1C	4	21	-4	23*	3	-23	-13
Cc1nc(SCC(=O)Nc2nc3ccccc3s2)c(C#N)c(C)c1C	1	-3	-3	29*	0	-14	-7
CCN(C(=O)c1cnc(OC)cc1C(F)(F)F)c1ccc(Cl)cc1	-2	-4	8	27*	-2	3	5
Cc1cc2nc(-c3ccccc3)cc(=O)n2[nH]1	8	3	0	23*	1	0	3
CCN(CC)C1=C(Cl)C(=O)C(Cl)C12OCCO2 (stereo not drawn)	.	3	9	-4	-4	.	.
Cc1c(C)c2ccc(OC(C)C(=O)NCc3ccccn3)cc2oc1=O (stereo not drawn)	-2	-7	7	23*	-1	2	6
Cc1ccc(C)c(C(=O)COc2ncnc3ccccc23)c1	9	0	-3	48*	0	1	6
O=c1[nH]c(N/N=C\c2ccc(F)cc2)nc2ccccc12	3	22	-2	30*	3	1	-1
CCN(c1ccccc1)S(=O)(=O)c1ccc(N2CCN(c3ccc(O)cc3)CC2)nc1	-6	-14	1	-17	.	.	.
CCCCNC(=O)C(=O)N/N=C/c1ccc(OCc2ccccc2)cc1	-3	0	2	-2	0	.	.
CCOC(=O)c1cc(C)sc1/N=C/C1C(=O)CC(C)(C)CC1=O	1	5	-12	3	-1	.	.
N#Cc1cc(S(=O)(=O)c2ccc(Cl)cc2)c(N)[nH]c1=O	-1	21	-5	23*	4	-20	-15
N#Cc1c(-c2ccccc2)cc2nc3ccccc3n2c1N	5	14	-2	31*	2	-11	-14
CCc1ccc(N2CCN(C(=O)N3CCOCC3)CC2)cc1	1	11	3	24*	-5	3	5
Nc1ccc(CN2CCOCC2)cc1	3	0	3	0	3	.	.
CCCCn1c(-c2csc(CC)c2)n[nH]c1=S	-9	-33	4	-16	0	.	.
Cc1cc(C)c(C#N)c(SCC(=O)Nc2nnc(-c3ccccc3)s2)n1	0	22	-3	27*	3	2	1
N#Cc1c(-c2ccccc2Cl)c2c([nH]c1=O)-c1ccccc1OC2	0	4	0	26*	0	-21	-14
CCOc1ccccc1C(=O)Nc1nnc(COC)s1	4	-4	3	-5	1	.	.
CC(=O)Nc1nc(C)c(C(C)=O)s1	0	-12	2	25*	-3	4	4
CCCCCOc1ccc(NC2=CC(=O)CCC2)cc1	2	21	4	24*	0	0	4
O=C(CN1CSCC1=O)N1CCN(S(=O)(=O)c2ccc(Cl)cc2)CC1	3	3	-1	2	.	.	.
CCOCCCN1CC(=O)N2[C@@H](Cc3c([nH]c4ccccc34)C2(C)C)C1=O	2	3	3	3	-1	.	.
O=C(Nc1nc2ccccc2[nH]1)c1ccccc1O	5	-5	1	8	1	.	.
CC(C)=CCc1cc(-c2oc3cc(O)cc(O)c3c(=O)c2O)ccc1O	-1	12	10	22*	0	3	1
SMILES	IDE cell activ	procasp7 counter	IDE cell inh	procasp3 activ	TPT1 inh	proCasp7 act trip	proCasp3 confirm
CNc1ccccc1C(=O)OCC(C)=O	-3	22	9	22*	-3	17	24*
COc1ccc(CNC(=O)COC(=O)CO/N=C(\C)c2ccc3c(c2)OCO3)cc1	3	2	-3	-4	-2	.	.
O=C(O)CCC(=O)N1N=C(c2ccc(Br)cc2)CC1c1cccc(Br)c1 (stereo not drawn)	2	2	-3	1	-2	.	.
COc1ccccc1NC(=O)C(=O)c1cn(CC(=O)N2CCOCC2)c2ccccc12	-4	2	2	22*	-1	3	3
CC1CCN(CCCNC(=O)C2CCN(S(=O)(=O)N3CCC4(CC3)OCCO4)CC2)CC1	10	15	5	-1	-4	.	.
Cc1ccc(S(=O)(=O)CC(=O)Nc2cccc(C)n2)cc1	4	5	0	23*	-2	2	5
Cc1cc(OC(=O)c2ccc(Cl)cc2Cl)c([N+](=O)[O-])c(=O)[nH]1	-1	1	-1	89*	-1	-8	0
Cc1c(C#N)c(=O)oc2ccc3ccccc3c12	1	19	4	26*	1	-22	-12
COc1ccccc1-c1nnc2sc(-c3ccc(N(C)C)cc3)nn12	-1	-20	4	-3	1	.	.
COc1ccnc(N=CNOCc2cccc(C(F)(F)F)c2)c1C#N	8	7	7	3	0	.	.
COc1cccc(-c2cc(C(=O)N3CCc4ccccc4C3)[nH]n2)c1	4	5	3	7	2	.	.
COc1cc2sc3ccc(C#CC4(O)CCCCC4)cc3c(=O)c2cc1OC	-3	25	3	70*	0	-22	-13
O=C(NNC(=O)[C@H]1CC=CC[C@H]1C(=O)O)c1ccc(Cl)cc1Cl	-4	-14	7	4	-5	.	.
COc1cccc(OCCN2CCN(c3ncnc4c3cnn4-c3ccccc3)CC2)c1	7	3	2	27*	-3	3	2
CCCc1[nH]nc2c1C(c1cccc(OC(=O)c3ccco3)c1)C(C#N)=C(N)O2 (stereo not drawn)	-6	9	2	21*	0	0	4
COc1ccc(CN=CC2=C(O)CNC2=O)cc1	-11	8	-1	-1	-1	.	.
Cc1sc(NC(=O)CCCC(=O)O)c(C#N)c1C	3	-8	-4	22*	-1	-7	-1
OC[C@@H]1[C@@H](c2ccc(Cl)cc2)C(c2ccccc2)=NN1c1ccccc1	2	20	.	22*	.	-21	-12
COc1ccccc1N1CCN(C(=O)CCCCCn2c(=O)[nH]c3ccsc3c2=O)CC1	-4	-2	2	2	0	.	.
CC(C)NC(=O)N(Cc1ccccc1)Cc1cccs1	3	4	9	-13	-5	.	.
COc1ccc(N/C(C)=C/C(=O)c2ccccc2)cc1	2	8	2	3	0	.	.
